The test system of experiment [1] is Mus musculus. The experiment can be described thus: Antidiabetic activity in STZ-induced Kunming mouse model of diabetes assessed as down regulation of glucose-6-phosphatase expression level in liver at 62.5 to 125 m/kg, po administered QD administered via gavage for 4 weeks by Western blot analysis. Type of experiment: functional, organism-based. The method in brief: (§1)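 Livers from diabetic mice after 28 days of daily gavage (31.25–125 mg/kg) were homogenized and spun at 14 000g, 4 °C. Proteins were run on 10% SDS-PAGE and transferred to PVDF, then blocked in 5% milk for 1 h. Primary antibodies (GK, PK, PFK, PCB, PEPCK, FBPase, G-6-Pase, p-IR Tyr999, p-IRS-1 Ser307) were applied for 1 h at 25 °C, followed by HRP anti-rabbit IgG and ECL detection. Mean ± SD, Duncan's test.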

Experiment [2] relates to Mus musculus. The experiment can be described thus: Antidiabetic activity in STZ-induced Kunming mouse model of diabetes assessed as down regulation of fructose-1-6-phosphatase expression level in liver at 31.25 to 125 m/kg, po administered QD administered via gavage for 4 weeks by Western blot analysis. Type of experiment: functional, organism-based. The method in brief: as §1
Background: Immunoblotting shows a protein as a band on a membrane.

Experiment [3] has as its system Mus musculus. Put plainly: Antidiabetic activity in po dosed STZ-induced Kunming mouse model of diabetes assessed as increase in Firmicutes level in feces administered QD administered via gavage for 4 weeks by 16S rDNA based Illumina sequencing method. The experiment is classed as functional, organism-based.
The subject of experiment [4] is Mus musculus. The experiment can be described thus: Antidiabetic activity in po dosed STZ-induced Kunming mouse model of diabetes assessed as increase in Bacteroidetes level in feces administered QD administered via gavage for 4 weeks by 16S rDNA based Illumina sequencing method. Type of experiment: functional, organism-based.
Experiment [5] has as its system Mus musculus. The experiment can be described thus: Antidiabetic activity in STZ-induced Kunming mouse model of diabetes assessed as increase in Lactobacillus level in feces at 31.25 to 125 mg/kg, po administered QD administered via gavage for 4 weeks by 16S rDNA based Illumina sequencing method. Type of experiment: functional, organism-based.
Experiment [6] has as its system Mus musculus. The experiment can be described thus: Antidiabetic activity in STZ-induced Kunming mouse model of diabetes assessed as increase in Lackno-spiraceae NK4A136 level in feces at 31.25 to 125 mg/kg, po administered QD administered via gavage for 4 weeks by 16S rDNA based Illumina sequencing method. The experiment is classed as functional, organism-based.

For experiment [7], the system named is Mus musculus. The experiment can be described thus: Antidiabetic activity in STZ-induced Kunming mouse model of diabetes assessed as increase in Oscillibacter level in feces at 31.25 to 125 mg/kg, po administered QD administered via gavage for 4 weeks by 16S rDNA based Illumina sequencing method. Type of experiment: functional, organism-based.
Experiment [8] relates to Mus musculus. The experiment can be described thus: Antidiabetic activity in STZ-induced Kunming mouse model of diabetes assessed as decrease in Escherichia-Shigella level in feces at 31.25 to 125 mg/kg, po administered QD administered via gavage for 4 weeks by 16S rDNA based Illumina sequencing method. The experiment is classed as functional, organism-based.
Experiment [9] has as its system Mus musculus. The experiment can be described thus: Antidiabetic activity in STZ-induced Kunming mouse model of diabetes assessed as increase in Bifidobacterium level in feces at 31.25 to 125 mg/kg, po administered QD administered via gavage for 4 weeks by 16S rDNA based Illumina sequencing method. Type of experiment: functional, organism-based.
The subject of experiment [10] is Mus musculus. Put plainly: Antidiabetic activity in STZ-induced Kunming mouse model of diabetes assessed as decrease in Rumino-coccaceae UCG-014 level in feces at 31.25 to 125 mg/kg, po administered QD administered via gavage for 4 weeks by 16S rDNA based Illumina sequencing method. The experiment is classed as functional, organism-based.
The subject of experiment [11] is Mus musculus. Put plainly: Antidiabetic activity in STZ-induced Kunming mouse model of diabetes assessed as decrease in Weis-sella level in feces at 31.25 to 125 mg/kg, po administered QD administered via gavage for 4 weeks by 16S rDNA based DNA sequencing analysis. The experiment is classed as functional, organism-based.
Experiment [12] has as its system Mus musculus. Put plainly: Antidiabetic activity in STZ-induced Kunming mouse model of diabetes assessed as decrease in Ruminococcus level in feces at 31.25 to 125 mg/kg, po administered QD administered via gavage for 4 weeks by 16S rDNA based DNA sequencing analysis. Type of experiment: functional, organism-based.
In experiment [13] the test system is Mus musculus. The experiment can be described thus: Antidiabetic activity in STZ-induced Kunming mouse model of diabetes assessed as decrease in Prevo-tellaceae Ga6A1 level in feces at 31.25 to 125 mg/kg, po administered QD administered via gavage for 4 weeks by 16S rDNA based DNA sequencing analysis. Type of experiment: functional, organism-based.
For experiment [14], the system named is Mus musculus. The experiment can be described thus: Antidiabetic activity in STZ-induced Kunming mouse model of diabetes assessed as decrease in Anaer-ostipes level in feces at 31.25 to 125 mg/kg, po administered QD administered via gavage for 4 weeks by 16S rDNA based DNA sequencing analysis. Type of experiment: functional, organism-based.
Experiment [15] concerns Mus musculus. The experiment can be described thus: Antidiabetic activity in STZ-induced Kunming mouse model of diabetes assessed as increase in Lactococcus level in feces at 31.25 to 125 mg/kg, po administered QD administered via gavage for 4 weeks by 16S rDNA based DNA sequencing analysis. Type of experiment: functional, organism-based.
Experiment [16] has as its system Mus musculus. Put plainly: Antidiabetic activity in STZ-induced Kunming mouse model of diabetes assessed as increase in Lachnospiraceae level in feces at 31.25 to 125 mg/kg, po administered QD administered via gavage for 4 weeks by 16S rDNA based DNA sequencing analysis. Type of experiment: functional, organism-based.
Experiment [17] has as its system Mus musculus. The experiment can be described thus: Antidiabetic activity in STZ-induced Kunming mouse model of diabetes assessed as increase in Alistipes level in feces at 31.25 to 125 mg/kg, po administered QD administered via gavage for 4 weeks by 16S rDNA based DNA sequencing analysis. The experiment is classed as functional, organism-based.
Experiment [18] concerns Mus musculus. Put plainly: Antidiabetic activity in STZ-induced Kunming mouse model of diabetes assessed as decrease in Klebsiella level in feces at 62.5 to 125 mg/kg, po administered QD administered via gavage for 4 weeks by 16S rDNA based DNA sequencing analysis. The experiment is classed as functional, organism-based.
For experiment [19], the system named is Mus musculus. Put plainly: Antidiabetic activity in STZ-induced Kunming mouse model of diabetes assessed as decrease in Prevo-tellaceae UCG-001 level in feces at 62.5 to 125 mg/kg, po administered QD administered via gavage for 4 weeks by 16S rDNA based DNA sequencing analysis. The experiment is classed as functional, organism-based.
For experiment [20], the system named is Mus musculus. Put plainly: Antidiabetic activity in STZ-induced Kunming mouse model of diabetes assessed as decrease in Bacteroidales S24-7 level in feces at 62.5 to 125 mg/kg, po administered QD administered via gavage for 4 weeks by 16S rDNA based DNA sequencing analysis. The experiment is classed as functional, organism-based.
In experiment [21] the test system is Mus musculus. The experiment can be described thus: Antidiabetic activity in STZ-induced diabetic Kunming mouse assessed as increase in body weight gain at 62.5 to 125 mg/kg, po QD administered via gavage for 4 weeks and measured every 3 days for 28 day.

This passage reports Activity results from ChEMBL document CHEMBL4373713, “Effect of 1-Deoxynojirimycin Isolated from Mulberry Leaves on Glucose Metabolism and Gut Microbiota in a Streptozotocin-Induced Diabetic Mouse Model” (J Nat Prod, 2019).

The source made the active and inactive calls. No cut-off for these calls is given here.

On to `OC[C@H]1NC[C@H](O)[C@@H](O)[C@@H]1O`, for which the outcome in the experiment on Mus musculus [1], with Mus musculus [2], in the experiment on Mus musculus [5], in the experiment with Mus musculus [6], with Mus musculus [7] and in the experiment on Mus musculus [9] was Active. Besides, the result with Mus musculus [10], in the experiment on Mus musculus [11], in the experiment with Mus musculus [12], in the experiment with Mus musculus [13], in the experiment with Mus musculus [14] and with Mus musculus [16] was Active. Also, the result in the experiment with Mus musculus [17], in the experiment on Mus musculus [18], with Mus musculus [19], in the experiment with Mus musculus [20] and in the experiment on Mus musculus [21] was Active. Further, the Activity result in the experiment on Mus musculus [3] and in the experiment on Mus musculus [4] was “Dose-dependent effect” each time. The result in the experiment with Mus musculus [8] and in the experiment with Mus musculus [15] was inactive.
